Experimental data reported in ChEMBL document CHEMBL1153374, “Synthesis, anti-inflammatory, and antioxidant activities of 18beta-glycyrrhetinic acid derivatives as chemical mediators and xanthine oxidase inhibitors” (Bioorg Med Chem, 2009).
The source made the active and inactive calls. The calls are words filed in the database; no cut-off is given here.

Tests used:
[1] = test system: Radical scavenging activity; assay: Antioxidant activity assessed as DPPH radical scavenging activity; assay type: functional
Nucleic Acid = assay: Inhibition of superoxide anion induced DNA damage of Escherichia coli pBR322 at 300 uM by gel electrophoresis; assay type: functional
How it was run: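 Supercoiled pBR322 plasmid DNA (1 µg/µL) was exposed to xanthine (2 mM)/xanthine oxidase (0.7 U/mL) in 10 mM phosphate buffer, pH 7.4, with compound for 20 min at 37 °C. SOD and quercetin served as comparators. Mixtures were electrophoresed on 1.0% agarose with ethidium bromide (0.05 µg/mL) in TAE, 100 V, 30 min.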

Neutrophil [2] = assay: Inhibition of fMLP/cytochalasin B-stimulated super oxide anion generation in Sprague-Dawley rat neutrophils; assay type: functional, cell-based
How it was run: (§1)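 Peripheral blood neutrophils were isolated from Sprague-Dawley rats. Stimulus was fMLP (0.3 µM) with cytochalasin B (5 µg/mL) for 30 min, or PMA (3 nM). Superoxide was measured as SOD-inhibitable cytochrome c reduction. DPI was the reference inhibitor. IC50 was taken from concentration–response curves; means ± SD, n = 3–6.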

RAW264.7 [3] = assay: Inhibition of LPS-induced TNFalpha release in mouse RAW264.7 cells pretreated 1 hr before LPS challenge by enzyme immunoassay; assay type: functional, cell-based
How it was run: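 RAW 264.7 murine macrophages were incubated with compound (diluted from DMSO stock; final DMSO <0.5% v/v), then stimulated with LPS. Secreted TNF-α in culture supernatant was quantified by EIA kit. Data are means ± SD, n = 3–6. IC50 was taken from concentration–response curves.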

Neutrophil [4] = assay: Inhibition of PMA-stimulated super oxide anion generation in Sprague-Dawley rat neutrophils; assay type: functional, cell-based; how it was run: as §1
RAW264.7 [5] = assay: Inhibition of LPS-induced nitric oxide generation in mouse RAW264.7 cells pretreated 1 hr before LPS challenge by Griess method; assay type: functional, cell-based
How it was run: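 Plated RAW 264.7 cells were preincubated with compound for 1 h at 37 °C, then stimulated with LPS at 1 µg/mL for 24 h. Nitrite accumulated in the medium was measured by the Griess reaction. Results are % inhibition at a single concentration or IC50 from concentration curves. Data are means ± SD, n = 3–6. Final DMSO <0.5%.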

RAW264.7 [6] = assay: Inhibition of LPS-induced iNOS protein expression in mouse RAW264.7 cells at 10 uM pretreated 1 hr before LPS challenge by Western blot; assay type: functional, cell-based
How it was run: (§2)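 RAW 264.7 cells were pretreated 1 h with compound at 3 or 10 µM, then given LPS at 50 ng/mL for 24 h. Cells were washed with PBS, lysed in Laemmli SDS buffer and run on 10% SDS–PAGE, then transferred to PVDF and blocked in 5% milk/TBST. Blots were probed with monoclonal anti-iNOS (1:1000, 1 h) and HRP anti-mouse IgG (1:10,000), with ECL detection.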

RAW264.7 [7] = assay: Inhibition of LPS-induced iNOS protein expression in mouse RAW264.7 cells at 3 uM pretreated 1 hr before LPS challenge by Western blot; assay type: functional, cell-based; how it was run: as §2
[8] = molecular target: Xanthine dehydrogenase/oxidase (Homo sapiens, UniProt P47989); assay: Inhibition of xanthine oxidase
How it was run: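 Xanthine oxidase activity measured at 25 °C with xanthine as substrate, in 70 mM phosphate buffer (pH 7.5), following a modified published protocol. Compounds were taken from 30 mM DMSO stocks diluted in DMSO, with final DMSO below 0.5% (v/v).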

Xanthine dehydrogenase/oxidase, sequence (P47989 whole entry): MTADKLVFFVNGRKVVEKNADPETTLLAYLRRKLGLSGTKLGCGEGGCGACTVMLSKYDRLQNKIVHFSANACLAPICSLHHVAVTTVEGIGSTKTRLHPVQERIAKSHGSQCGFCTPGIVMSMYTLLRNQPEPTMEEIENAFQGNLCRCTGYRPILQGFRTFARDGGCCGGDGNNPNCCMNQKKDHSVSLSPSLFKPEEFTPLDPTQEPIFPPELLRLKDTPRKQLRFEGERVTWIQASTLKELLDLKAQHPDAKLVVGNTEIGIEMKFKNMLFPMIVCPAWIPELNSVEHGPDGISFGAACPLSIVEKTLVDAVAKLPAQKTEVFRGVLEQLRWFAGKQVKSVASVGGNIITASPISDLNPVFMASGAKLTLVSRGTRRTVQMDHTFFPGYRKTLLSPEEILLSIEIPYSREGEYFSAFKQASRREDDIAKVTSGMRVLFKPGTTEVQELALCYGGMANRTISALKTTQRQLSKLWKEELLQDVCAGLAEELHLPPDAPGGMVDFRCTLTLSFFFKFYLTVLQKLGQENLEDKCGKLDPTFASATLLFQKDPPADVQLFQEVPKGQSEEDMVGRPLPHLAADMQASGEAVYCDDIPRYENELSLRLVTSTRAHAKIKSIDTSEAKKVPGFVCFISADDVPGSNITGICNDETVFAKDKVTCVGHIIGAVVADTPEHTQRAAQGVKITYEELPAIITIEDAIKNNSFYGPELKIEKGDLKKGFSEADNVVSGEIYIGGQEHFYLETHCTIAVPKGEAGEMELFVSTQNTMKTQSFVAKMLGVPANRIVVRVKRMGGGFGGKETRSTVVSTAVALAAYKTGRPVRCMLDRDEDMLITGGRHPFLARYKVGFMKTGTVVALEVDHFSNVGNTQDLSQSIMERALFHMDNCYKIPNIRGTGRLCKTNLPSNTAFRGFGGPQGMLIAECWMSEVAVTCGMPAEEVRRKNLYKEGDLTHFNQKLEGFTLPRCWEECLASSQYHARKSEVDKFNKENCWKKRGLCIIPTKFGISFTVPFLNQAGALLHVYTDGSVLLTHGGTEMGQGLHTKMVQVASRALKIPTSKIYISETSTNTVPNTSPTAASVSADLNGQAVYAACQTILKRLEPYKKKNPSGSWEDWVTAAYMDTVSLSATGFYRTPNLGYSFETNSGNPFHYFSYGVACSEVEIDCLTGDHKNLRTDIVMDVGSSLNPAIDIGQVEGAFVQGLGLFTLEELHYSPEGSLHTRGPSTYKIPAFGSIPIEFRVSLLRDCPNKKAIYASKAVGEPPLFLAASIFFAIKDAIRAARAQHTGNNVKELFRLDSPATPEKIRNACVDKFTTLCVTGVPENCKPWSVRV

Structure (SMILES)	IC50 (RAW264.7 [3])	IC50 (RAW264.7 [5])	inhibition [1]	inhibition (Nucleic Acid)	inhibition (RAW264.7 [3])	other results
C=C(C)[C@@H]1CC[C@]2(C)[C@H](C(=O)C=C3[C@@H]4C[C@@](C)(C(=O)O)CC[C@]4(C)CC[C@]32C)[C@@]1(C)CCC(=O)O	–	–	inactive	Active	–	IC50 (Neutrophil [2]): 7 µM; inhibition (Neutrophil [2]): Dose-dependent effect
c1ccc2c(c1)[I+]c1ccccc1-2 [DIPHENYLENEIODONIUM CHLORIDE]	–	–	–	–	–	IC50 (Neutrophil [2]): 2.7 µM; inhibition (Neutrophil [2]): Dose-dependent effect; IC50 (Neutrophil [4]): 1.8 µM; inhibition (Neutrophil [4]): Dose-dependent effect
C=C(C)[C@@H]1CC[C@]2(C)[C@H](C(=O)C=C3[C@@H]4C[C@@](C)(C(=O)Nc5ccccc5)CC[C@]4(C)CC[C@]32C)[C@@]1(C)CCC(=O)O	27.7 µM	–	–	–	Dose-dependent effect	–
O=c1c(-c2ccc(O)cc2)coc2cc(O)cc(O)c12 [GENISTEIN]	26.5 µM	–	–	–	Dose-dependent effect	–
C=C(C)[C@@H]1CC[C@]2(C)[C@H](C(=O)C=C3[C@@H]4C[C@@](C)(C(=O)OCc5ccccc5)CC[C@]4(C)CC[C@]32C)[C@@]1(C)CCC(=O)OC	13.7 µM	> 30 µM	inactive	Active	Dose-dependent effect	IC50 (Neutrophil [4]): 17 µM; inhibition (Neutrophil [4]): Dose-dependent effect
C=C(C)[C@@H]1CC[C@]2(C)[C@H](C(=O)C=C3[C@@H]4C[C@@](C)(C(=O)OC)CC[C@]4(C)CC[C@]32C)[C@@]1(C)CCC(=O)OC	–	> 30 µM	–	–	–	–
C=C(C)[C@@H]1CC[C@]2(C)[C@H](C(=O)C=C3[C@@H]4C[C@@](C)(C(=O)NC(C)C)CC[C@]4(C)CC[C@]32C)[C@@]1(C)CCC(=O)O	–	–	inactive	Active	–	IC50 (Neutrophil [2]): 9.8 µM; inhibition (Neutrophil [2]): Dose-dependent effect
COC(=O)[C@@]1(C)CC[C@]2(C)CC[C@]3(C)C(=CC(=O)[C@@H]4[C@@]5(C)CCC(=O)OC(C)(C)[C@@H]5CC[C@]43C)[C@@H]2C1	–	–	inactive	Active	–	IC50 (Neutrophil [4]): 12.9 µM; inhibition (Neutrophil [4]): Dose-dependent effect
C=C(C)[C@@H]1CC[C@]2(C)[C@H](C(=O)C=C3[C@@H]4C[C@@](C)(C(=O)NC(C)C)CC[C@]4(C)CC[C@]32C)[C@@]1(C)CCC(=O)OC	–	13.1 µM	inactive	Active	–	inhibition (RAW264.7 [6]): Active; inhibition (RAW264.7 [7]): Active; IC50 (Neutrophil [4]): 15.6 µM; inhibition (Neutrophil [4]): Dose-dependent effect
Oc1ncnc2[nH]ncc12 [ALLOPURINOL]	–	–	inactive	–	–	inhibition (INH) [8]: Not Active
CC1(C)C(=O)CC[C@]2(C)[C@H]3C(=O)C=C4[C@@H]5C[C@@](C)(C(=O)O)CC[C@]5(C)CC[C@@]4(C)[C@]3(C)CC[C@@H]12	–	> 30 µM	inactive	Active	–	inhibition (INH) [8]: Not Active; IC50 (Neutrophil [2]): 10.3 µM; inhibition (Neutrophil [2]): Dose-dependent effect

Now from value to compound, other results behind:

IC50 (RAW264.7 [3])	IC50 (RAW264.7 [5])	Structure (SMILES)	inhibition [1]	inhibition (Nucleic Acid)	inhibition (RAW264.7 [3])	other results
1.3 µM	–	CC1(C)[C@@H](O)CC[C@]2(C)[C@H]3C(=O)C=C4[C@@H]5C[C@@](C)(C(=O)O)CC[C@]5(C)CC[C@@]4(C)[C@]3(C)CC[C@@H]12 [ENOXOLONE]	–	–	Dose-dependent effect	–
2.3 µM	–	C=C(C)[C@@H]1CC[C@]2(C)[C@H](C(=O)C=C3[C@@H]4C[C@@](C)(C(=O)OCc5ccccc5)CC[C@]4(C)CC[C@]32C)[C@@]1(C)CCC(=O)O	–	–	Dose-dependent effect	–
–	> 30 µM	C=C(C)[C@@H]1CC[C@]2(C)[C@H](C(=O)C=C3[C@@H]4C[C@@](C)(C(=O)OC(C)C)CC[C@]4(C)CC[C@]32C)[C@@]1(C)CCC(=O)OC	–	–	–	–
–	1.5 µM	CC(=N)NCc1cccc(CN)c1 [1400W]	–	–	–	–
15.5 µM	–	C=C(C)[C@@H]1CC[C@]2(C)[C@H](C(=O)C=C3[C@@H]4C[C@@](C)(C(=O)Nc5ccccc5)CC[C@]4(C)CC[C@]32C)[C@@]1(C)CCC(=O)OC	–	–	Dose-dependent effect	–
26.1 µM	–	C=C(C)[C@@H]1CC[C@]2(C)[C@H](C(=O)C=C3[C@@H]4C[C@@](C)(C(=O)OC)CC[C@]4(C)CC[C@]32C)[C@@]1(C)CCC(=O)O	–	–	Dose-dependent effect	–
